The values that follow come from ChEMBL document CHEMBL1124308, “Renin inhibitors. Dipeptide analogues of angiotensinogen utilizing a structurally modified phenylalanine residue to impart proteolytic stability” (J Med Chem, 1988).

What is called IC50 is the concentration that inhibits the measured activity by half. Low values mean higher potency, high ones lower potency. By inhibition is commonly meant the relative decrease from the control value, in per cent. A high value points to a strong effect. The term half-life denotes how long it takes for the measured level to halve.

The target in data set [1] is T1, Renin (Homo sapiens, UniProt P00797).
T1 sequence (P00797 whole entry): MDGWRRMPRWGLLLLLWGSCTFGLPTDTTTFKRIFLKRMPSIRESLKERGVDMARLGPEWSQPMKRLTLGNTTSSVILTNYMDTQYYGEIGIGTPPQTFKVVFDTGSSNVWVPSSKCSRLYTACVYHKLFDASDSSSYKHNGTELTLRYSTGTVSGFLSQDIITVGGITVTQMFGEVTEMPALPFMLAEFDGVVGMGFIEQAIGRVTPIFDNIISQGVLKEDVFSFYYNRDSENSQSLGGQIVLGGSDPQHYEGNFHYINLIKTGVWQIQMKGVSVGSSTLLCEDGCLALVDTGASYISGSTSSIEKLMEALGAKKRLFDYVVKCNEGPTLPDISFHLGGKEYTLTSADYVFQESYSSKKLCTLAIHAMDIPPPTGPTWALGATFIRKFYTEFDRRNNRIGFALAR
Description: Inhibition of purified human renin (pH 6.0).

In the next data set the target is Pepsin A (Sus scrofa) (UniProt P00791). Description: Inhibition of porcine pepsin enzyme at 1*10e-5. Particulars: concentration not given here.
Pepsin A (Sus scrofa), sequence (P00791 60-385 limits assumed): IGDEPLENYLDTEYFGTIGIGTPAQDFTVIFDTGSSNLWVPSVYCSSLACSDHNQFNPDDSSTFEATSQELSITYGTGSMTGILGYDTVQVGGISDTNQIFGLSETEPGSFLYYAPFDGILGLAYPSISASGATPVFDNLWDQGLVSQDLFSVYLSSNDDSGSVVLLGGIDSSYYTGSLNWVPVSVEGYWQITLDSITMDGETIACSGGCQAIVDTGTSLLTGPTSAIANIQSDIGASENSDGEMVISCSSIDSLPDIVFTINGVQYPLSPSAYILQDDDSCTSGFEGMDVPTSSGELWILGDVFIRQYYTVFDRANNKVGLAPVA
Data set [2] deals with T1, Renin. Description: Inhibition of human plasma renin (pH 7.4). It counts as cell-free. Put shortly:
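Plasma renin assay at pH 7.4, adapted from an earlier method: 0.10 M HEPES buffer in place of maleate, incubation lengthened to 2.5 h, and angiotensin I measured by radioimmunoassay on the whole incubation sample. IC50 reported in nM.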

For another data set, the target named is T2, Cathepsin D (Bos taurus) (UniProt P80209).
T2 sequence (whole entry): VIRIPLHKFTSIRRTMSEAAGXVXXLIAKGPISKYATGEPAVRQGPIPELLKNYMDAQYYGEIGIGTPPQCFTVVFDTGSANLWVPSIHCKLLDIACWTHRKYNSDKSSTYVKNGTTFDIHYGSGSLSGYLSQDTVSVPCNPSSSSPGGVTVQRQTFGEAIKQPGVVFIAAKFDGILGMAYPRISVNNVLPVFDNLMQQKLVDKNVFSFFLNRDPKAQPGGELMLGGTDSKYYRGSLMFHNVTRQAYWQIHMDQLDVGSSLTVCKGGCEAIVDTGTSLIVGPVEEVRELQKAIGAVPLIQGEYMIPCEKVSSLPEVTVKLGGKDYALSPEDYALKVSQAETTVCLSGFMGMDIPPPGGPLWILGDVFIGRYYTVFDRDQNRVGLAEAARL
Description: Inhibition of bovine cathepsin D at 1*10e-5. Particulars: concentration not given here.

A short description of data set [3]: (§1) Ratio of IC50 value for human plasma renin(pH 7.4) and purified human renin(pH 6.0). It counts as functional.
In a further data set the test system is chymotrypsin. Put plainly: The compound was tested […] for chymotrypsin susceptibility (degradation). It counts as ADME.
The nature of data set [4]: as §1.

For the compound `CC(C)C[C@H](O)[C@H](O)[C@H](CC1CCCCC1)NC(=O)[C@H](Cc1c[nH]cn1)NC(=O)[C@H](Cc1ccccc1)NC(=O)N(C)C`, the IC50 against Renin [1] was found to be 0.5 nM; against Renin [2], 3.3 nM. Further, the values for the inhibition on Pepsin A (Sus scrofa) and on Cathepsin D (Bos taurus) were 11% and 3%, respectively. The Ratio in data set [3] is 6.6. Also, in the data set on chymotrypsin, the half-life is 17.5 min.
Take `CC(C)C[C@H](O)[C@H](O)[C@H](CC1CCCCC1)NC(=O)[C@H](Cc1c[nH]cn1)NC(=O)[C@H](Cc1ccccc1)NC(=O)N1CCC(O)CC1`: the figures for the IC50 at Renin [1] and against Renin [2] were 0.42 nM and 0.68 nM, respectively. Besides, the inhibition on Pepsin A (Sus scrofa) was found to be 4%; on Cathepsin D (Bos taurus) it was 2%. In addition, the Ratio in data set [3] is 1.6. Besides, the half-life in the data set with chymotrypsin came to 3.3 min.
For `CC(C)C[C@H](O)[C@H](O)[C@H](CC1CCCCC1)NC(=O)[C@H](Cc1c[nH]cn1)NC(=O)/C(=C/c1ccccc1)NC(=O)N1CCOCC1`, the IC50 is 0.58 nM on Renin [1] and 5.3 nM on Renin [2]. The inhibition at Pepsin A (Sus scrofa) and on Cathepsin D (Bos taurus) was 0% each time. For the same compound, the Ratio in data set [3] stood at 9.1.
As to `CC(C)C[C@H](O)[C@H](O)[C@H](CC1CCCCC1)NC(=O)[C@H](Cc1c[nH]cn1)NC(=O)/C(=C/c1ccccc1)CC(=O)N1CCOCC1`, the IC50 was 0.79 nM on Renin [1] and 2.1 nM at Renin [2]. Also, the inhibition against Pepsin A (Sus scrofa) was found to be 8%; against Cathepsin D (Bos taurus), 0%. In data set [3], the Ratio was 2.7. This compound gave a half-life in the data set with chymotrypsin of 1260 min.
Consider `CC(C)C[C@H](O)[C@H](O)[C@H](CC1CCCCC1)NC(=O)[C@H](Cc1c[nH]cn1)N(C)C(=O)[C@H](Cc1ccccc1)NC(=O)N1CCOCC1`, for which the values for the IC50 against Renin [1] and against Renin [2] were 0.94 nM and 2.5 nM, respectively. In addition, the inhibition at Pepsin A (Sus scrofa) and against Cathepsin D (Bos taurus) was 0% each time. Also, in data set [3], the Ratio came to 2.7.
Regarding `CC(C)C[C@H](O)[C@H](O)[C@H](CC1CCCCC1)NC(=O)[C@H](Cc1c[nH]cn1)NC(=O)[C@@H](Cc1ccccc1)NC(=O)N1CCOCC1`, the IC50 at Renin [1] came to 14 nM; at Renin [2], 140 nM. For the same compound, the values for the inhibition on Pepsin A (Sus scrofa) and on Cathepsin D (Bos taurus) were 2% and 1%, respectively. In data set [3], the Ratio stood at 10.
Consider `COc1ccc(C[C@H](NC(=O)N2CCOCC2)C(=O)N[C@@H](Cc2cnc[nH]2)C(=O)N[C@@H](CC2CCCCC2)[C@@H](O)[C@@H](O)CC(C)C)cc1`, for which the IC50 against Renin [1] was 0.76 nM; against Renin [2] it was 2.4 nM. The half-life in the data set with chymotrypsin came to 727 min.
Take `CC(C)C[C@H](O)[C@H](O)[C@H](CC1CCCCC1)NC(=O)[C@H](Cc1c[nH]cn1)NC(=O)[C@H](Cc1ccccc1)NC(=O)N1CCOCC1`: the inhibition against Pepsin A (Sus scrofa) and against Cathepsin D (Bos taurus) was 0% each time. The Ratio in data set [4] amounted to 2.5.
For `CC(C)C[C@H](O)[C@H](O)[C@H](CC1CCCCC1)NC(=O)[C@H](Cc1c[nH]cn1)NC(=O)[C@H](Cc1ccccc1)OC(=O)N1CCOCC1`, the results for the IC50 on Renin [1] and against Renin [2] were 0.82 nM and 3 nM, respectively. The inhibition against Pepsin A (Sus scrofa) and at Cathepsin D (Bos taurus) was 0% each time. In addition, the Ratio in data set [3] was 3.7. The same compound came in with a half-life in the data set with chymotrypsin of 233 min.
For the compound `CC(C)C[C@H](O)[C@H](O)[C@H](CC1CCCCC1)NC(=O)[C@H](Cc1cnc[nH]1)NC(=O)[C@@H](NC(=O)N1CCOCC1)C(C)(C)c1ccccc1`, the half-inhibitory concentration (IC50) stood at 2.6 nM against Renin [1] and 65 nM at Renin [2].
For the compound `CC(C)C[C@H](O)[C@H](O)[C@H](CC1CCCCC1)NC(=O)[C@H](Cc1c[nH]cn1)NC(=O)[C@H](CCc1ccccc1)NC(=O)N1CCOCC1`, the IC50 came to 0.3 nM at Renin [1] and 2 nM against Renin [2]. Besides, the inhibition was found to be 6% against Pepsin A (Sus scrofa) and 0% against Cathepsin D (Bos taurus). Besides, the Ratio in data set [3] worked out at 6.7. The compound further came in with a half-life in the data set with chymotrypsin of 9.6 min.
As to `CC(C)C[C@H](O)[C@H](O)[C@H](CC1CCCCC1)NC(=O)[C@H](Cc1c[nH]cn1)NC(=O)[C@H](Cc1ccccc1)NC(=O)N(C)CCO`, the inhibition came to 3% against Pepsin A (Sus scrofa) and 0% on Cathepsin D (Bos taurus). Moreover, the Ratio in data set [3] is 1.8.
As to `CC(C)C[C@H](O)[C@H](O)[C@H](CC1CCCCC1)NC(=O)[C@H](Cc1c[nH]cn1)NC(=O)[C@@H](CC(=O)N1CCOCC1)Cc1ccccc1`, the IC50 against Renin [1] was 0.29 nM; on Renin [2], 1.3 nM. In addition, the inhibition against Pepsin A (Sus scrofa) and against Cathepsin D (Bos taurus) was 0% throughout. The Ratio in data set [4] worked out at 4.5. In the data set with chymotrypsin, this compound registered a half-life of 227 min.
For the compound `CC(C)C[C@H](O)[C@H](O)[C@H](CC1CCCCC1)NC(=O)[C@H](Cc1cnc[nH]1)NC(=O)[C@H](Cc1ccccc1)NC(=O)N(C)CCO`, the results for the IC50 against Renin [1] and at Renin [2] were 0.55 nM and 0.98 nM, respectively. The compound further yielded a half-life with chymotrypsin of 34.3 min.
On the same counts, the results for `CC(C)C[C@H](O)[C@H](O)[C@H](CC1CCCCC1)NC(=O)[C@H](Cc1cnc[nH]1)NC(=O)[C@H](Cc1ccccc1)NC(=O)N1CCOCC1` are 0.35 nM, 0.89 nM and 2.2 min.
With `CC(C)C[C@H](O)[C@H](O)[C@H](CC1CCCCC1)NC(=O)[C@H](Cc1c[nH]cn1)NC(=O)[C@H](Cc1ccccc1)NC(=O)N1CCNCC1`, the inhibition at Pepsin A (Sus scrofa) and at Cathepsin D (Bos taurus) was 0% in each case. This compound came in with an IC50 at Renin [2] of 4.5 nM. The Ratio in data set [3] is 6.9. The compound also came in with a half-life with chymotrypsin of 6.9 min.
Turning to `CC(C)C[C@H](O)[C@H](O)[C@H](CC1CCCCC1)NC(=O)[C@H](Cc1c[nH]cn1)NC(=O)[C@@H](NC(=O)N1CCOCC1)C(C)(C)c1ccccc1`, the inhibition against Pepsin A (Sus scrofa) and against Cathepsin D (Bos taurus) was 3% each time. Moreover, the Ratio in data set [3] came to 25.
Regarding `COc1ccc(C[C@H](NC(=O)N2CCOCC2)C(=O)N[C@@H](Cc2c[nH]cn2)C(=O)N[C@@H](CC2CCCCC2)[C@@H](O)[C@@H](O)CC(C)C)cc1`, the inhibition on Pepsin A (Sus scrofa) came to 4%; against Cathepsin D (Bos taurus) it was 3%. In addition, the Ratio in data set [3] was determined as 3.2.
